The results in this text go back to ChEMBL document CHEMBL5154764, “Development of small molecules that work cooperatively with ciprofloxacin to clear salmonella biofilms in a chronic gallbladder carriage model” (Eur J Med Chem, 2022).

Each structure is given as a SMILES string. Active and inactive are the calls of the source. No cut-off for these calls is given here.

Experiment [1] has as its system Salmonella typhimurium. In words: Antibiofilm activity against Salmonella typhimurium ATCC 14028 assessed as biofilm dispersal effect incubated for 24 hrs by crystal violet staining based spectrophotometry. It counts as functional, organism-based, Salmonella enterica subsp. enterica serovar Typhimurium. To be noted: Salmonella enterica, ATCC 14028, 24 h. Summed up: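 Biofilms grown 24 h at 30 °C with nutation in TSB diluted 1:20, from 1:100-diluted LB overnight cultures set to OD600 0.8. Crystal violet staining, acetic acid solubilization, 570 nm read-out. EC50 from variable-slope fit of % biofilm remaining vs log concentration. Mean ± SD of three biological replicates.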

Experiment [2] concerns Salmonella typhimurium. As to the kind of experiment: Antibiofilm activity against Salmonella typhimurium ATCC 14028 assessed as inhibition of biofilm formation incubated for 24 hrs by crystal violet staining based spectrophotometry. It is filed as functional, organism-based, Salmonella enterica subsp. enterica serovar Typhimurium. To be noted: Salmonella enterica, ATCC 14028, 24 h. An outline of the steps:
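LB overnight cultures (37 °C) set to OD600 0.8, diluted 1:100 into TSB diluted 1:20 in water. Compound at 0.2–100 μM or DMSO added at inoculation. Grown 24 h at 30 °C with nutation, washed, heat-fixed (60 °C, 1 h), stained with crystal violet, dye solubilized in acetic acid, read at 570 nm. IC50 from variable-slope fit of % biofilm vs log concentration. Mean ± SD of three biological replicates.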

Experiment [3] deals with Salmonella typhimurium. In words: Antibacterial activity against Salmonella typhimurium ATCC 14028 infected in 129X1/SvJ NRAMP +/+ mouse gallstone model assessed as log reduction in bacterial burden in gallblader at 5 mg/kg/day, ip administered for 5 to 15 consecutive days of post infection and measured on day 15 in presence of 1 mg/kg/day ciprofloxacin. It is filed as functional, Salmonella enterica subsp. enterica serovar Typhimurium. The note with it: time 10 day. Summed up: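 129X1/SvJ NRAMP+/+ mice given a lithogenic diet (chow plus 1% cholesterol, 0.5% cholic acid) for 8 weeks. Infected i.p. with ~10^3 CFU in 200 μL PBS. Treated daily i.p. on days 5–15 post-infection; vehicle 5% DMSO in PBS. Day 15: gallbladder, liver and spleen homogenized in 1 mL PBS, serially diluted and plated on LB agar (37 °C, 16 h) for CFU counts. One-way ANOVA with Tukey correction.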

In experiment [4] the test system is Salmonella typhimurium. In words: Antibacterial activity against Salmonella typhimurium ATCC 14028 assessed as bacterial growth inhibition at >=12.5 uM. It is filed as functional, organism-based. The note with it: Salmonella enterica subsp. enterica serovar Typhimurium.
Experiment [5] has as its system Salmonella typhimurium. In words: Antibacterial activity against Salmonella typhimurium ATCC 14028 assessed as bacterial growth inhibition at >=100 uM. To be noted: Salmonella enterica subsp. enterica serovar Typhimurium. It counts as functional, organism-based.
The test system of experiment [6] is Salmonella typhimurium. In words: Antibacterial activity against Salmonella typhimurium ATCC 14028 assessed as bacterial growth inhibition at >= 50 uM. It counts as functional, organism-based. The note with it: Salmonella enterica subsp. enterica serovar Typhimurium.

As to `CN(Cc1ccsc1)CC1CCN(Cc2ccc(Br)c(Br)c2)CC1`, the EC50 in experiment [1] was found to be 32 µM. Further, the IC50 in experiment [2] stood at 11.9 µM.

As to `CN(Cc1ccsc1)CC1CCN(CCc2ccc(Cl)cc2)CC1`, in experiment [1], the EC50 stood at 69 µM. In addition, the concentration for half-maximal inhibition (IC50) in experiment [2] was 3 µM.

Regarding `CN(Cc1ccsc1)CC1CCN(CCc2ccc(-c3ccccc3)cc2)CC1`, the “log(activity)” value in experiment [3] came out at 3.5. Further, in experiment [4], the “growth inhibition (GI)” value is “Active”.

As to `CN(Cc1ccsc1)CC1CCN(Cc2cc(F)cc(F)c2)CC1`, the EC50 in experiment [1] was more than 12000 µM. In addition, in experiment [2], the 50% inhibitory concentration (IC50) was 14.2 µM.

Turning to `CN(Cc1ccsc1)CC1CCN(Cc2ccc(I)cc2)CC1`, in experiment [1], the EC50 came to 77 µM. The half-maximal inhibitory concentration (IC50) in experiment [2] came out at 5.7 µM.

For the compound `CN(Cc1ccsc1)CC1CCN(Cc2ccccc2C(F)(F)F)CC1`, the EC50 in experiment [1] was 140 µM. Also, the IC50 in experiment [2] turned out to be 20.9 µM. Further, the “growth inhibition (GI)” value in experiment [5] is “Active”.

Take `CC(C)c1ccc(CCN2CCC(CN(C)Cc3ccsc3)CC2)cc1`: the EC50 in experiment [1] turned out to be 123 µM. The IC50 in experiment [2] was found to be 2.3 µM. Besides, the “growth inhibition (GI)” value in experiment [4] was “Active”.

Consider `CN(Cc1ccsc1)CC1CCN(CCc2cccc(Br)c2)CC1`, for which the concentration for a half-maximal effect (EC50) in experiment [1] was found to be 83 µM. Moreover, the IC50 in experiment [2] was 3.6 µM. Also, the “growth inhibition (GI)” value in experiment [5] was “Active”.

Consider `CN(Cc1ccsc1)CC1CCN(CCc2ccc(I)cc2)CC1`, for which, in experiment [6], the “growth inhibition (GI)” value was “Active”. The EC50 in experiment [1] stood at 89 µM. In experiment [2], the IC50 is 2.6 µM.

For `CN(Cc1ccsc1)CC1CCN(CCc2cccc(Cl)c2)CC1`, the EC50 in experiment [1] came to 135 µM. Besides, the IC50 in experiment [2] stood at 2 µM. For the same compound, in experiment [5], the “growth inhibition (GI)” value was “Active”.

`CN(Cc1ccsc1)CC1CCN(CCc2ccc(Br)cc2)CC1`: the EC50 in experiment [1] was determined as 57 µM. For the same compound, the IC50 in experiment [2] amounted to 3 µM.

With `CN(Cc1ccsc1)CC1CCN(Cc2cc(Cl)ccc2Cl)CC1`, the EC50 in experiment [1] was found to be 196 µM. The IC50 in experiment [2] worked out at 15.8 µM.

Regarding `CN(Cc1ccsc1)CC1CCN(Cc2ccc(Cl)cc2)CC1`, the concentration for a half-maximal effect (EC50) in experiment [1] was 934 µM. Moreover, the half-inhibitory concentration (IC50) in experiment [2] amounted to 5.9 µM.

For the compound `CN(Cc1ccsc1)CC1CCN(CCc2ccccc2Cl)CC1`, the EC50 in experiment [1] came out at 232 µM. The concentration for half-maximal inhibition (IC50) in experiment [2] was 6 µM.

On to `CN(Cc1ccsc1)CC1CCN(CCc2ccc(F)cc2)CC1`, for which the concentration giving a half-maximal response (EC50) in experiment [1] turned out to be 235 µM. Moreover, in experiment [2], the IC50 came out at 16.8 µM.

In the case of `CN(Cc1ccsc1)CC1CCN(Cc2ccc(Br)cc2)CC1`, the EC50 in experiment [1] is 127 µM. For the same compound, the IC50 in experiment [2] came out at 8.5 µM.

Take `CN(Cc1ccsc1)CC1CCNCC1`: in experiment [1], the EC50 turned out to be 442 µM. Moreover, the 50% inhibitory concentration (IC50) in experiment [2] amounted to 138 µM.

Take `CN(Cc1ccsc1)CC1CCN(CCc2cccc(Cl)c2Cl)CC1`: the “log(activity)” value in experiment [3] is reported as 1.5.

In the case of `CN(Cc1ccsc1)CC1CCN(Cc2ccccc2)CC1`, the half-maximal effective concentration (EC50) in experiment [1] was more than 12000 µM. In addition, in experiment [2], the half-inhibitory concentration (IC50) came out at 26.7 µM.

Turning to `CN(Cc1ccsc1)CC1CCN(Cc2cccc(Cl)c2)CC1`, in experiment [1], the concentration for a half-maximal effect (EC50) was 299 µM. The IC50 in experiment [2] worked out at 5.2 µM.

As for `CN(Cc1ccsc1)CC1CCN(Cc2cccc(Br)c2)CC1`, the 50% effective concentration (EC50) in experiment [1] was determined as 142 µM. For the same compound, the IC50 in experiment [2] was determined as 6.5 µM.

For the compound `CN(Cc1ccsc1)CC1CCN(CCc2cccc(I)c2)CC1`, the EC50 in experiment [1] worked out at 44 µM. In addition, the IC50 in experiment [2] came to 4 µM.

In the case of `Cc1ccccc1CN1CCC(CN(C)Cc2ccsc2)CC1`, in experiment [1], the concentration for a half-maximal effect (EC50) is 247 µM. Besides, the IC50 in experiment [2] was 6.3 µM.

Consider `CN(Cc1ccsc1)CC1CCN(Cc2ccc(Cl)c(Cl)c2)CC1`, for which, in experiment [1], the EC50 is 55 µM. In addition, in experiment [2], the 50% inhibitory concentration (IC50) was 3.9 µM.

For the compound `CN(Cc1ccsc1)CC1CCN(Cc2ccccc2F)CC1`, the EC50 in experiment [1] amounted to 125 µM. In experiment [2], the IC50 stood at 8.8 µM.

Consider `CN(Cc1ccsc1)CC1CCN(Cc2ccccc2I)CC1`, for which the EC50 in experiment [1] amounted to 79 µM. In addition, the half-maximal inhibitory concentration (IC50) in experiment [2] stood at 5.4 µM.

Regarding `CN(Cc1ccsc1)CC1CCN(CCc2ccccc2C(F)(F)F)CC1`, the concentration giving a half-maximal response (EC50) in experiment [1] came out at 60 µM. For the same compound, in experiment [2], the half-inhibitory concentration (IC50) came out at 12.7 µM.
